From PubChem BioAssay AID588817 (The Scripps Research Institute Molecular Screening Center, 2011) come the findings set out here.

The source made the active and inactive calls.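 How the source made its calls: active means compounds cutting probe labeling of the enzyme in cells by at least 50% at 0.1 µM; inactive means under 50% inhibition at that dose.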

This assay has as its target Platelet-activating factor acetylhydrolase (Mus musculus) (UniProt Q60963). As to the kind of experiment: pPAFAH inhibition in transfected cells, late-stage follow-up, cell-based, gel-based competitive ABPP, fluorescence (AID 588817). As to conditions: HEK293T overexpressing mouse pPAFAH, 4 h; at 10 µM (top of the series). The procedure, abridged: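 Material: mouse pPAFAH-transfected 293T cells; amount: lysate fractions at 1 mg/mL protein; medium: serum-free medium during compound treatment; compound dosing: 0.01–10 µM final, four concentrations; times: 4 h compound exposure, 30 min probe labelling, both 37 °C; signal: gel fluorescence band intensity after SDS-PAGE; controls: DMSO high control, blank-gel background low control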

Platelet-activating factor acetylhydrolase (Mus musculus), sequence (Q60963 whole entry, looked up): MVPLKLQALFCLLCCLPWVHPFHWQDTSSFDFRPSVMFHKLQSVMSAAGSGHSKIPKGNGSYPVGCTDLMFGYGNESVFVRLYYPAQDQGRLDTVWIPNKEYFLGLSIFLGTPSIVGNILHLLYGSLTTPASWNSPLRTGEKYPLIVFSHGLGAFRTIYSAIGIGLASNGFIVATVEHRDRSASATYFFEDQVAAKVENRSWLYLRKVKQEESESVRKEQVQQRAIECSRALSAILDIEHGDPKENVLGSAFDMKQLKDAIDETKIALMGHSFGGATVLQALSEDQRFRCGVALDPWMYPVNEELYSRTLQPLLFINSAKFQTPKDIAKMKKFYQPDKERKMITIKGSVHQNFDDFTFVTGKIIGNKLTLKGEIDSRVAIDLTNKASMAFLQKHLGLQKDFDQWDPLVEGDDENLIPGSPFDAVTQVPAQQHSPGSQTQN

On to `Cc1cc(N2CCN(C(=O)Oc3ccc(-c4ccccc4)cn3)CC2)c2ccccc2n1`, for which the inhibition was 100% (active).

By inhibition is commonly meant the share of the control response that was lost under treatment.
